Laboratory results reported in ChEMBL document CHEMBL1152244, “Proteochemometrics analysis of substrate interactions with dengue virus NS3 proteases” (Bioorg Med Chem, 2008).
Non-standard residues stand in square brackets, D forms with d. Residues, ends and D or L forms follow the SMILES beside them. Tyr(3-NO2) = N[C@@H](Cc1ccc(O)c([N+](=O)[O-])c1)C(=O)O; 2Abz = Nc1ccccc1C(=O)O

What was measured:
dengue virus type 2 = assay: Activity of dengue virus 2 recombinant NS3 protease expressed in Escherichia coli C41(DE3) by fluorogenic assay
Method in brief: (§1)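 NS2B(H)-NS3pro from inclusion bodies, Ni-chelate and gel filtration purified under 8 M urea, refolded by dialysis. Internally quenched Abz–RRRR-XXXX–nY–NH2 peptides, 1–100 µM (12 points), enzyme 150–200 nM, 50 mM Tris–HCl pH 9.0, 20% glycerol, 37 °C. Cleavage read as fluorescence, ex 320/em 420 nm. Initial rates fitted to give Km and kcat, averaged over ≥3 independent measurements.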

dengue virus type 3 = assay: Activity of dengue virus 3 recombinant NS3 protease expressed in Escherichia coli C41(DE3) by fluorogenic assay; method in brief: as §1
dengue virus type 4 = assay: Activity of dengue virus 4 recombinant NS3 protease expressed in Escherichia coli C41(DE3) by fluorogenic assay; method in brief: as §1
dengue virus type 1 = assay: Activity of dengue virus 1 recombinant NS3 protease expressed in Escherichia coli C41(DE3) by fluorogenic assay; method in brief: as §1

Row | SMILES | Km (dengue virus type 2) [µM] | kcat (dengue virus type 2) [min⁻¹] | Km (dengue virus type 3) [µM] | kcat (dengue virus type 3) [min⁻¹] | Km (dengue virus type 4) [µM] | kcat (dengue virus type 4) [min⁻¹] | Km (dengue virus type 1) [µM] | kcat (dengue virus type 1) [min⁻¹]
1 | NC(=O)C[C@H](NC(=O)c1ccccc1N)C(=O)N1CCC[C@H]1C(=O)N[C@@H](CO)C(=O)N[C@@H](Cc1cnc[nH]1)C(=O)N[C@@H](Cc1ccc(O)c([N+](=O)[O-])c1)C(N)=O (H-[2Abz]NPSH[Tyr(3-NO2)]-NH2) | 5.18 | 0.08 | 26.9 | 0.11 | 21.5 | 1.35 | 13.4 | 0.37
2 | C[C@@H](O)[C@H](NC(=O)[C@H](Cc1c[nH]c2ccccc12)NC(=O)[C@H](CC(N)=O)NC(=O)c1ccccc1N)C(=O)N[C@@H](CC(N)=O)C(=O)N[C@@H](Cc1ccc(O)c([N+](=O)[O-])c1)C(N)=O (H-[2Abz]NWTN[Tyr(3-NO2)]-NH2) | 6.02 | 0.3 | 9.37 | 0.39 | 10.4 | 2.27 | 13.7 | 0.87
3 | C[C@H](NC(=O)[C@H](CC(N)=O)NC(=O)c1ccccc1N)C(=O)N[C@@H](CS)C(=O)N[C@@H](CS)C(=O)N[C@@H](Cc1ccc(O)c([N+](=O)[O-])c1)C(N)=O (H-[2Abz]NACC[Tyr(3-NO2)]-NH2) | 3.21 | 0.28 | 13 | 0.61 | 3.03 | 2.23 | 8.81 | 0.83
4 | CC(C)[C@H](NC(=O)[C@@H](NC(=O)CNC(=O)c1ccccc1N)[C@@H](C)O)C(=O)N[C@@H](CC(N)=O)C(=O)N[C@@H](Cc1ccc(O)c([N+](=O)[O-])c1)C(N)=O (H-[2Abz]GTVN[Tyr(3-NO2)]-NH2) | 6.5 | 0.33 | 12.6 | 0.58 | 11.8 | 4.41 | 10.5 | 1.16
5 | C[C@@H](O)[C@H](NC(=O)CNC(=O)CNC(=O)c1ccccc1N)C(=O)N[C@@H](CC(=O)O)C(=O)N[C@@H](Cc1ccc(O)c([N+](=O)[O-])c1)C(N)=O (H-[2Abz]GGTD[Tyr(3-NO2)]-NH2) | 12.9 | 0.43 | 18.6 | 1.48 | 12.2 | 3.51 | 49.7 | 4.29
6 | CSCC[C@H](NC(=O)[C@H](C)NC(=O)[C@H](C)NC(=O)[C@H](CO)NC(=O)c1ccccc1N)C(=O)N[C@@H](Cc1ccc(O)c([N+](=O)[O-])c1)C(N)=O (H-[2Abz]SAAM[Tyr(3-NO2)]-NH2) | 3.33 | 1.56 | 13.8 | 1.8 | 14.3 | 13.2 | 16.3 | 9.18

Other lines, results leading:

Row | Km (dengue virus type 2) [µM] | kcat (dengue virus type 2) [min⁻¹] | Km (dengue virus type 3) [µM] | kcat (dengue virus type 3) [min⁻¹] | Km (dengue virus type 4) [µM] | kcat (dengue virus type 4) [min⁻¹] | Km (dengue virus type 1) [µM] | kcat (dengue virus type 1) [min⁻¹] | SMILES
7 | 5.41 | 0.24 | 3.87 | 0.67 | 4.94 | 2.86 | 11.4 | 2.38 | C[C@H](NC(=O)c1ccccc1N)C(=O)N1CCC[C@H]1C(=O)N[C@@H](CS)C(=O)N[C@@H](CC(N)=O)C(=O)N[C@@H](Cc1ccc(O)c([N+](=O)[O-])c1)C(N)=O (H-[2Abz]APCN[Tyr(3-NO2)]-NH2)
8 | 4.18 | 0.41 | 10.8 | 0.62 | 19.2 | 4.47 | 12.6 | 1.54 | C[C@H](NC(=O)c1ccccc1N)C(=O)NCC(=O)N1CCC[C@H]1C(=O)N[C@@H](CC(N)=O)C(=O)N[C@@H](Cc1ccc(O)c([N+](=O)[O-])c1)C(N)=O (H-[2Abz]AGPN[Tyr(3-NO2)]-NH2)
9 | 3.61 | 2.54 | 20.9 | 4.11 | 15.2 | 27.7 | 28.4 | 16.9 | C[C@H](NC(=O)[C@H](CO)NC(=O)c1ccccc1N)C(=O)NCC(=O)N[C@@H](Cc1ccc(O)c([N+](=O)[O-])c1)C(N)=O (H-[2Abz]SAG[Tyr(3-NO2)]-NH2)
10 | 5.15 | 0.17 | 18.7 | 0.44 | 8.15 | 1.32 | 16.9 | 1.2 | NC(=O)[C@H](Cc1ccc(O)c([N+](=O)[O-])c1)NC(=O)[C@@H]1CCCN1C(=O)[C@@H]1CCCN1C(=O)CNC(=O)c1ccccc1N (H-[2Abz]GPP[Tyr(3-NO2)]-NH2)
